The source made the active and inactive calls. The calls are words filed in the database; no cut-off is given here.
Key:
[1] = test system: PANC-1; experiment: Antiproliferative activity against human PANC1 cells after 48 hrs by MTT assay; assay type: functional, cell-based; settings: PANC-1, 48 h
How it was run: (§1)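 3,000 cells per well, grown at 37 °C (DMEM with 10% FBS and penicillin/streptomycin; HCT116 in McCoy's 5A). Cells exposed in triplicate to 0.5–25 μM compound for 48 h. MTT (5 mg/mL PBS stock) added for 3 h, formazan dissolved in DMSO, OD read at 570 nm minus 630 nm background. IC50 from non-linear regression of two independent experiments.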

[2] = test system: UACC-903; experiment: Induction of apoptosis in human UACC-903 cells harboring BRAF mutant assessed as live cells level at 25 uM after 24 hrs by AAD dye containing caspase 3/7 activity assay (reference value: 90.06%); assay type: functional
[3] = test system: CHL-1; experiment: Induction of apoptosis in human CHL-1 cells harboring wild type BRAF assessed as increase in dead cells at 50 uM after 24 hrs by Calcein-AM/ethidium bromide staining-based fluorescence assay (reference value: 2%); assay type: functional
[4] = test system: MDA-MB-231; experiment: Antiproliferative activity against ER/PR/HER2 deficient human MDA-MB-231 cells after 48 hrs by MTT assay; assay type: functional, cell-based; settings: MDA-MB-231, 48 h; how it was run: as §1
[5] = Antiproliferative activity against human A375M cells after 48 hrs by MTT assay; assay type: functional, cell-based; how it was run: as §1
[6] = Selectivity ratio of cytotoxicity against human MCF10A cells to cytotoxicity against human MDA-MB-231 cells; assay type: toxicity, cell-based; settings: MCF10A cells versus MDA-MB-231 cells
[7] = test system: HCT-116; experiment: Antiproliferative activity against human HCT116 cells after 48 hrs by MTT assay; assay type: functional, cell-based; settings: HCT-116, 48 h; how it was run: as §1
[8] = test system: CHL-1; experiment: Induction of apoptosis in human CHL-1 cells harboring wild type BRAF assessed as […] in cleaved PARP level at 5 to 25 uM after 24 hrs by Western blot analysis; assay type: functional, cell-based
How it was run: (§2)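 2 × 10^6 cells treated with the indicated concentrations for 24 h. Whole-cell lysates run on SDS-PAGE, transferred to PVDF, probed with antibodies against apoptosis/survival proteins, and detected by enhanced chemiluminescence.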

[9] = test system: MCF7; experiment: Cytotoxicity against human MCF7 cells assessed as cell viability at 25 uM after 48 hrs by MTT assay relative to control; assay type: functional; settings: MCF7, 48 h, read-out: Activity
How it was run: (§3)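 MTT viability at a single 25 μM dose, 48 h, 3,000 cells/well. MCF10A normal breast epithelial cells were kept in MEGM mammary epithelial medium; the cancer lines were in DMEM with 10% FBS, 37 °C. OD at 570 nm with 630 nm background, expressed relative to control.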

[10] = test system: CHL-1; experiment: Induction of apoptosis in human CHL-1 cells harboring wild type BRAF assessed as decrease in Bcl-xL level at 5 to 25 uM after 24 hrs by Western blot analysis; assay type: functional, cell-based; how it was run: as §2
[11] = test system: UACC-903; experiment: Induction of apoptosis in human UACC-903 cells harboring BRAF mutant assessed as viable cells at 25 uM after 24 hrs by Annexin V/7-AAD staining-based assay (reference value: 95.64%); assay type: functional; settings: UACC-903, 24 h, read-out: Activity
[12] = test system: UACC-903; experiment: Cytotoxicity against human UACC-903 cells assessed as cell viability at 25 uM after 48 hrs by MTT assay relative to control; assay type: functional, cell-based; settings: UACC-903, 48 h
How it was run: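 MCF10A normal breast epithelial cells were kept in MEGM mammary epithelial medium; the cancer lines were in DMEM with 10% FBS, 37 °C. OD at 570 nm with 630 nm background, expressed relative to control.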

[13] = Cytotoxicity against human MCF10A cells assessed as cell viability at 25 uM after 48 hrs by MTT assay relative to control; assay type: cell-based, MCF-10A; settings: read-out: Activity; how it was run: as §3
[14] = test system: CHL-1; experiment: Induction of apoptosis in human CHL-1 cells harboring wild type BRAF assessed as decrease in survivin level at 5 to 25 uM after 24 hrs by Western blot analysis; assay type: functional, cell-based; how it was run: as §2
[15] = test system: UACC-903; experiment: Induction of apoptosis in human UACC-903 cells harboring BRAF mutant assessed as decrease in survivin level at 5 to 25 uM after 24 hrs by Western blot analysis; assay type: functional, cell-based; how it was run: as §2
[16] = test system: UACC-903; experiment: Induction of apoptosis in human UACC-903 cells harboring BRAF mutant assessed as increase in dead cells at 25 uM after 24 hrs by Calcein-AM/ethidium bromide staining-based fluorescence assay (reference value: 3%); assay type: functional
[17] = test system: CHL-1; experiment: Induction of apoptosis in human CHL-1 cells harboring wild type BRAF assessed as increase in dead cells at 25 uM after 24 hrs by Calcein-AM/ethidium bromide staining-based fluorescence assay (reference value: 2%); assay type: functional
[18] = test system: UACC-903; experiment: Induction of apoptosis in human UACC-903 cells harboring BRAF mutant assessed as apoptotic dead cells level at 25 uM after 24 hrs by AAD dye containing caspase 3/7 activity assay (reference value: 3%); assay type: functional
[19] = test system: UACC-903; experiment: Induction of apoptosis in human UACC-903 cells harboring BRAF mutant assessed as necrotic cells at 5 uM after 24 hrs by Annexin V/7-AAD staining-based assay (reference value: 0.12%); assay type: functional
[20] = test system: CHL-1; experiment: Antiproliferative activity against human CHL-1 cells harboring wild type BRAF after 48 hrs by MTT assay; assay type: functional, cell-based; settings: CHL-1, 48 h; how it was run: as §1
[21] = Antiproliferative activity against human 1205 Lu cells after 48 hrs by MTT assay; assay type: functional, cell-based; how it was run: as §1
[22] = test system: UACC-903; experiment: Induction of apoptosis in human UACC-903 cells harboring BRAF mutant assessed as necrotic cells at 25 uM after 24 hrs by Annexin V/7-AAD staining-based assay (reference value: 0.12%); assay type: functional
[23] = test system: UACC-903; experiment: Induction of apoptosis in human UACC-903 cells harboring BRAF mutant assessed as live cells level at 5 uM after 24 hrs by AAD dye containing caspase 3/7 activity assay (reference value: 90.06%); assay type: functional
[24] = test system: WM 266-4; experiment: Antiproliferative activity against human WM266.4 cells after 48 hrs by MTT assay; assay type: functional, cell-based; settings: WM 266-4, 48 h; how it was run: as §1
[25] = test system: UACC-903; experiment: Induction of apoptosis in human UACC-903 cells harboring BRAF mutant assessed as decrease in Bcl-xL level at 5 to 25 uM after 24 hrs by Western blot analysis; assay type: functional, cell-based; how it was run: as §2
[26] = test system: UACC-903; experiment: Induction of apoptosis in human UACC-903 cells harboring BRAF mutant assessed as dead cells level at 5 uM after 24 hrs by AAD dye containing caspase 3/7 activity assay (reference value: 0.06%); assay type: functional
[27] = test system: UACC-903; experiment: Induction of apoptosis in human UACC-903 cells harboring BRAF mutant assessed as late apoptotic cells at 25 uM after 24 hrs by Annexin V/7-AAD staining-based assay (reference value: 1.56%); assay type: functional
[28] = Selectivity ratio of cytotoxicity against human MCF10A cells to cytotoxicity against human MCF7 cells; assay type: toxicity, cell-based; settings: MCF10A cells versus MCF7 cells
[29] = test system: UACC-903; experiment: Induction of apoptosis in human UACC-903 cells harboring BRAF mutant assessed as early apoptotic cells at 5 uM after 24 hrs by Annexin V/7-AAD staining-based assay (reference value: 2.68%); assay type: functional
[30] = test system: UACC-903; experiment: Induction of apoptosis in human UACC-903 cells harboring BRAF mutant assessed as dead cells level at 25 uM after 24 hrs by AAD dye containing caspase 3/7 activity assay (reference value: 0.06%); assay type: functional

Question: Which results are given for O=C1NC(=S)N(c2ccccc2)C(=O)/C1=C/C=C/c1cccs1?
Answer: IC50 [1]: 8.3 µM; Activity [2]: 25.7%; Activity [3]: 40%; IC50 [4]: 8.3 µM; IC50 [5]: 14.8 µM; selectivity ratio [6]: 2; IC50 [7]: 2.4 µM; Activity [8]: Active; viability at 25 µM [9]: 20 to 30%; Activity [10]: Active; viability at 25 µM [11]: 29.4%; IC50 [12]: 3.8 µM; viability at 48 h, 25 µM [13]: 60%; Activity [14]: Active; Activity [15]: Active; Activity [16]: 15 - 25%; Activity [17]: 5%; Activity [18]: 24.1%; Activity [19]: 0.54%; IC50 [20]: 6.5 µM; IC50 [21]: 13.5 µM; Activity [22]: 5.31%; Activity [23]: 87.26%; IC50 [24]: 9.2 µM; Activity [25]: Active; Activity [26]: 0.18%; Activity [27]: 44.28%; selectivity ratio [28]: 2; Activity [29]: 3.7%; Activity [30]: 0.14%

Question: Which results are given for O=C1NC(=S)NC(=O)C1=C/C=C/c1cccs1?
Answer: IC50 [1]: 19.1 µM; Activity [2]: 17.4%; Activity [3]: 98%; IC50 [4]: 7.6 µM; IC50 [5]: 10.6 µM; selectivity ratio [6]: 2; IC50 [7]: 7.7 µM; Activity [8]: Active; viability at 25 µM [9]: 20 to 30%; Activity [10]: Active; viability at 25 µM [11]: 25.8%; IC50 [12]: 4 µM; viability at 48 h, 25 µM [13]: 60%; Activity [14]: Active; Activity [15]: Active; Activity [16]: 70%; Activity [17]: 65%; Activity [18]: 43.88%; Activity [19]: 0.4%; IC50 [20]: 7.2 µM; IC50 [21]: 12.4 µM; Activity [22]: 3.42%; Activity [23]: 90.28%; IC50 [24]: 7.9 µM; Activity [25]: Active; Activity [26]: 0.32%; Activity [27]: 40.54%; selectivity ratio [28]: 2; Activity [29]: 5.12%; Activity [30]: 0.58%
